# Values joined by “and” are separate entries in the source; they are usually repeats but may differ in a detail not shown here. Identical values can stand only once.
# Key:
# Δ^1–28 L-PGDS [1] = target: T1, Δ^1–28 L-PGDS (Homo sapiens, UniProt P41222); test: Intrinsic tryptophan fluorescence quenching assay; type: binding; details: compound 20 μM, L-PGDS 1.5 μM, pH 8.0; mean ± SE
# T1 sequence (P41222 29-190): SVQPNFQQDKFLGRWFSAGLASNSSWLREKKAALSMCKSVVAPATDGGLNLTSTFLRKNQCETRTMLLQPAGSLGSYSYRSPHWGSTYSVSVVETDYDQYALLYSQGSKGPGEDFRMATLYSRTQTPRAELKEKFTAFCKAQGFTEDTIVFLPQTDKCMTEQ
# Procedure, shortened: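 Recombinant human Δ1–28 L-PGDS, delipidated on hydroxypropyl-beaded dextran (1 h, 37 °C), used at 1.5 μM in 5 mM Tris–HCl pH 8.0. Test compound (2 mM DMSO stock) added at 20 μM final; equilibrated 30 min at 25 °C. Tryptophan fluorescence read at ex/em 282/340 nm and corrected for nonspecific effects with N-acetyl-L-tryptophanamide (1.5 μM). Reported relative to vehicle; ≥3 independent assays.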
# L-PGDS = details: known high-affinity L-PGDS ligand; ref Breustedt et al., 2006; cited from earlier work
# Δ^1–28 L-PGDS [2] = target: T1, Δ^1–28 L-PGDS; test: Fluorescence displacement binding assay; details: for Binding to Δ^1–28 L-PGDS, DAUDA displacement: DAUDA probe
# Δ^1–28 L-PGDS [3] = target: T1, Δ^1–28 L-PGDS; test: Determination of fluorescent probe binding affinity
# [4] = DAUDA (500 nM) displacement, L-PGDS 3 μM, pH 7.6, 25 °C, mean ± SE
# [5] = Ki, DAUDA (500 nM) displacement, L-PGDS 3 μM, pH 7.6, 25 °C, mean ± SE
Compound,"Quenching (%), fluorescence reduction relative to vehicle-treated Δ^1–28 L-PGDS (Δ^1–28 L-PGDS [1])",Ki (Δ^1–28 L-PGDS [2]; [5]),other results
CC1=C(/C=C/C(C)=C/C=C/C(C)=C/C(=O)O)C(C)(C)CCC1 [all-trans retinoic acid],71.1 ± 1.4%,,Kd (L-PGDS): 0.29 µM
CCCCC[C@H](O)/C=C/[C@@H]1[C@@H](C/C=C\CCCC(=O)NCCO)[C@@H](O)C[C@H]1O [Prostamide F2α],0.1 ± 2.6%,,"Ki (Δ^1–28 L-PGDS [2]; [4]): > 200 µM; Binding to Δ^1–28 L-PGDS, DAUDA displacement (Δ^1–28 L-PGDS [2]): not found to bind with any appreciable affinity"
"CCCCCc1cc(O)c2c(c1)OC(C)(C)[C@@H]1CCC(C(=O)O)=C[C@@H]21 [THC-COOH, 11-nor-9-carboxy-Δ^9-tetrahydrocannabinol]",15.6 ± 1.3%,,Ki (Δ^1–28 L-PGDS [2]; [4]): 7.8 ± 1.7 µM; Ki (Δ^1–28 L-PGDS [2]; DAUDA displacement): 7.8 ± 1.7 µM
"CCCCCc1cc(O)c2c(c1)OC(C)(C)[C@@H]1CCC(C)=C[C@@H]21 [THC, Δ^9-tetrahydrocannabinol]",14.0 ± 2.2%,,Ki (Δ^1–28 L-PGDS [2]; [4]): 175 ± 26 µM
11-hydroxy-Δ^9-tetrahydrocannabinol [11-OH-THC],9.7 ± 1.3%,,Ki (Δ^1–28 L-PGDS [2]; [4]): 61 ± 14 µM; Ki (Δ^1–28 L-PGDS [2]; DAUDA displacement): 61 ± 14 µM
"CN(C)c1cccc2c(S(=O)(=O)NCCCCCCCCCCC(=O)O)cccc12 [DAUDA, 11-(dansylamino)undecanoic acid]",,,Kd (Δ^1–28 L-PGDS [3]): 0.96 ± 0.08 µM
"CCCCC/C=C\C/C=C\C/C=C\C/C=C\CCCC(=O)OC(CO)CO [2-AG, 2-arachidonoylglycerol]",−0.8 ± 3.0%,> 200 µM,"Binding to Δ^1–28 L-PGDS, DAUDA displacement (Δ^1–28 L-PGDS [2]): did not bind"
"CCCCCCC(C)(C)c1cc(O)c2c(c1)OC(C)(C)[C@@H]1CC=C(C(=O)O)C[C@@H]21 [AJA, ajulemic acid]",21.9 ± 2.9%,2.2 µM and 2.3 µM,
O=C(O)C1[C@H](c2ccccc2)C(C(=O)Oc2cccc3ccccc23)[C@H]1c1ccccc1 (some centres unmarked) [SBFI-26],33.3 ± 2.2%,,Ki (Δ^1–28 L-PGDS [2]; [4]): 3 ± 0.5 µM
"CCCCC[C@H](O)/C=C/[C@@H]1[C@@H](C/C=C\CCCC(=O)O)[C@@H](O)C[C@H]1O [PGF2α, prostaglandin F2α]",2.7 ± 1.7%,81 ± 9 µM,
"CCCCCCC(CCCCCCCCCCC(=O)O)N(C)c1ccc([N+](=O)[O-])c2nonc12 (centres unmarked) [NBD-stearate, 12-N-methyl-(7-nitrobenz-2-oxa-1,3-diazo)aminostearic acid]",,,Binding of fluorescent probe (Δ^1–28 L-PGDS [3]; L-PGDS 1 μM titrated with probe): did not exhibit appreciable binding
CCCCCCCC/C=C\CCCCCCCC(N)=O [Oleamide],3.6 ± 2.0%,> 200 µM,
"O=S(=O)(O)c1cccc2cccc(Nc3ccccc3)c12 [ANS, 1-anilinonaphthalene-8-sulfonic acid]",,,Kd (Δ^1–28 L-PGDS [3]): 3.4 ± 0.8 µM
"CCCCCCCCCCCCCCCC(=O)NCCO [PEA, palmitoylethanolamide]",1.3 ± 4.7%,> 200 µM,"Binding to Δ^1–28 L-PGDS, DAUDA displacement (Δ^1–28 L-PGDS [2]): did not display any appreciable binding"
"C=C(C)[C@@H]1CCC(C)=C[C@H]1c1c(O)cc(CCCCC)cc1O [CBD, cannabidiol]",7.2 ± 2.1%,77.9 ± 3.9 µM,
"CCCCC/C=C\C/C=C\C/C=C\C/C=C\CCCC(=O)NCCO [AEA, N-arachidonoylethanolamine]",3.1 ± 3.3%,> 200 µM,"Affinity for Δ^1–28 L-PGDS, ANS displacement (Δ^1–28 L-PGDS [2]; ANS probe (500 nM)): lack of affinity; Binding to Δ^1–28 L-PGDS, DAUDA displacement (Δ^1–28 L-PGDS [2]): did not bind"
"CCCCC[C@H](O)/C=C/[C@H]1[C@H](O)CC(=O)[C@@H]1C/C=C\CCCC(=O)O [PGE2, prostaglandin E2]",6.5 ± 1.5%,128 ± 16 µM,
"CCCCCCCC/C=C\CCCCCCCC(=O)NCCO [OEA, oleoylethanolamide]",−0.9 ± 2.1%,> 200 µM,"Binding to Δ^1–28 L-PGDS, DAUDA displacement (Δ^1–28 L-PGDS [2]): did not display any appreciable binding"
"CCCCCCCC/C=C\CCCCCCCC(=O)O [OLA, oleic acid]",15.1 ± 3.7%,1.8 ± 0.9 µM,
"CCCCCC/C=C\CCCCCCCC(=O)O [PLA, palmitoleic acid]",11.9 ± 2.3%,3.7 ± 0.5 µM,
prostaglandin E2-glyceryl ester [PGE2-GE],15.1 ± 1.7%,,Ki (Δ^1–28 L-PGDS [2]; [4]): 11.2 ± 1.2 µM
